# Measured values published in publication PMC6525002 (Cancer Management and Research, 2019).
# “Also recorded” adds a separate entry of the source.
# Tested on: patients with advanced NSCLC and EGFR gene mutations
# Assay: Phase Ib safety and toxicity
# Type: in vivo, human
# How it was run: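 3+3 dose escalation (modified Fibonacci) of oral test compound, 100–650 mg flat doses twice daily for 28 days. Safety population was all patients dosed at least once. AEs were graded by NCI CTCAE v4.0. Haematology, liver and renal labs were taken predose on Days 1, 8, 15, 22 and 29, plus ECG, echocardiography and chest X-ray. MTD was defined by >1 DLT per dose level.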
substance,measurement,setting,value
simotinib,Aminotransferase elevation,"100 mg twice daily, N=2",0 n (%)
same,Bilirubin elevation,"100 mg twice daily, N=2",0 n (%)
same,Diarrhea,"100 mg twice daily, N=2",0 n (%)
same,Erythrocyte reduction,"100 mg twice daily, N=2",0 n (%)
same,Fatigue,"100 mg twice daily, N=2",2 (100) n (%)
same,Neutropenia,"100 mg twice daily, N=2",0 n (%)
same,Pruritus,"100 mg twice daily, N=2",2 (100) n (%)
same,Rash,"100 mg twice daily, N=2",1 (50.0) n (%)
same,Aminotransferase elevation,"200 mg twice daily, N=3",0 n (%)
same,Bilirubin elevation,"200 mg twice daily, N=3",2 (66.7) n (%)
same,Diarrhea,"200 mg twice daily, N=3",3 (100) n (%)
same,Erythrocyte reduction,"200 mg twice daily, N=3",1 (33.3) n (%)
same,Fatigue,"200 mg twice daily, N=3",1 (33.3) n (%)
same,Neutropenia,"200 mg twice daily, N=3",3 (100) n (%)
same,Pruritus,"200 mg twice daily, N=3",2 (66.7) n (%)
same,Rash,"200 mg twice daily, N=3",2 (66.7) n (%)
same,Aminotransferase elevation,"300 mg twice daily, N=3",1 (33.3) n (%)
same,Bilirubin elevation,"300 mg twice daily, N=3",2 (66.7) n (%)
same,Diarrhea,"300 mg twice daily, N=3",3 (100) n (%)
same,Erythrocyte reduction,"300 mg twice daily, N=3",0 n (%)
same,Fatigue,"300 mg twice daily, N=3",2 (66.7) n (%)
same,Neutropenia,"300 mg twice daily, N=3",1 (33.3) n (%)
same,Pruritus,"300 mg twice daily, N=3",1 (33.3) n (%)
same,Rash,"300 mg twice daily, N=3",0 n (%)
same,death during the treatment phase,400 mg dose,1 patient
same,patients with at least 1 study drug-related AE,400 mg dose group,86.7%
same,Aminotransferase elevation,"400 mg twice daily, N=15",2 (13.3) n (%)
same,Bilirubin elevation,"400 mg twice daily, N=15",1 (6.7) n (%)
same,Diarrhea,"400 mg twice daily, N=15",7 (46.7) n (%)
same,Erythrocyte reduction,"400 mg twice daily, N=15",4 (26.7) n (%)
same,Fatigue,"400 mg twice daily, N=15",2 (13.3) n (%)
same,Neutropenia,"400 mg twice daily, N=15",3 (20.0) n (%)
same,Pruritus,"400 mg twice daily, N=15",4 (26.7) n (%)
same,Rash,"400 mg twice daily, N=15",2 (13.3) n (%)
same,patients with at least 1 study drug-related AE,500 mg dose group,91.7%
same,AEs of grade ≥3,500 mg group,3 patients
same,Aminotransferase elevation,"500 mg twice daily, N=12",2 (16.7) n (%)
same,Bilirubin elevation,"500 mg twice daily, N=12",2 (16.7) n (%)
same,Diarrhea,"500 mg twice daily, N=12",7 (58.3) n (%)
same,Erythrocyte reduction,"500 mg twice daily, N=12",2 (16.7) n (%)
same,Fatigue,"500 mg twice daily, N=12",3 (25.0) n (%)
same,Neutropenia,"500 mg twice daily, N=12",2 (16.7) n (%)
same,Pruritus,"500 mg twice daily, N=12",1 (8.3) n (%)
same,Rash,"500 mg twice daily, N=12",9 (75.0) n (%)
same,Aminotransferase elevation,"650 mg twice daily, N=6",3 (50.0) n (%)
same,Bilirubin elevation,"650 mg twice daily, N=6",0 n (%)
same,Diarrhea,"650 mg twice daily, N=6",3 (50.0) n (%)
same,Erythrocyte reduction,"650 mg twice daily, N=6",2 (33.3) n (%)
same,Fatigue,"650 mg twice daily, N=6",0 n (%)
same,Neutropenia,"650 mg twice daily, N=6",2 (33.3) n (%)
same,Pruritus,"650 mg twice daily, N=6",0 n (%)
same,Rash,"650 mg twice daily, N=6",3 (50) n (%)
same,patients with at least 1 study drug-related AE,"100, 200, 300, and 650 mg dose groups",all patients
same,tolerability,100 to 650 mg twice daily,well tolerated
same,dose-limiting toxicity (DLT),"100 to 650 mg twice daily, 28 days",no dose-limiting toxicities; also recorded: No DLT was observed
same,Aminotransferase elevation,Total N=41,8 (19.5) n (%)
same,Bilirubin elevation,Total N=41,7 (17.1) n (%)
same,Diarrhea,Total N=41,23 (56.1) n (%)
same,Erythrocyte reduction,Total N=41,9 (22.0) n (%)
same,Fatigue,Total N=41,10 (24.4) n (%)
same,Neutropenia,Total N=41,11 (26.8) n (%)
same,Pruritus,Total N=41,10 (24.4) n (%)
same,Rash,Total N=41,17 (41.5) n (%)
same,"AEs of grade ≥3, patients","all doses, 7 of 41 patients",17.1%
same,patients with at least one study drug-related AE,"all doses, 38 of 41 patients",92.7%
same,patients with at least one AE,"all doses, 39 of 41 patients",95.1%
same,"anemia, frequency","all doses, 41 patients",22.0%
same,"diarrhea, frequency","all doses, 41 patients",56.1%
same,"fatigue, frequency","all doses, 41 patients",24.4%
same,"increased level of aminotransferase, frequency","all doses, 41 patients",19.5%
same,"increased level of bilirubin, frequency","all doses, 41 patients",17.1%
same,"neutropenia, frequency","all doses, 41 patients",26.8%
same,"pruritus, frequency","all doses, 41 patients",24.4%
same,"rash, frequency","all doses, 41 patients",41.5%
same,maximum tolerated dose (MTD),doses of up to 650 mg twice daily,not found; also recorded: not reached
same,patients who discontinued the study,"one patient, 500 mg",2.4%
